In brackets after ≈: the same amount, converted by molar mass.
How the values were obtained:
[1] = Octanol-water partition coefficient, log P by RP-HPLC method; assay type: physicochemical
[2] = Antiproliferative activity against HUVEC after 72 hrs by resazurin dye reduction assay; assay type: cell-based; conditions: human, HUVEC cells
K562 = assay: Antiproliferative activity against human K562 cells after 72 hrs by resazurin dye reduction assay; assay type: functional; conditions: K562, 72 h
How it was run: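 K-562 cells grown at 37 °C in RPMI 1640 with ultraglutamine, gentamicin and 10% heat-inactivated FBS. About 10,000 cells seeded per well in 0.1 mL medium. Compounds were dissolved in DMSO, diluted in DMEM and incubated with cells for 72 h at 37 °C, humidified, 5% CO2. Viable cells were read by CellTiter-Blue resazurin fluorescence. GI50 was taken where the dose-response curve crosses 50% of untreated control, with 4 parallels per concentration.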

HeLa = assay: Cytotoxicity against human HeLa cells after 72 hrs by methylene blue staining; assay type: functional
How it was run: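 HeLa cells were cultured at 37 °C in RPMI 1640 with ultraglutamine, gentamicin and 10% heat-inactivated FBS, then pre-incubated 48 h without compound. Compound dilutions went onto the subconfluent monolayers, followed by 72 h at 37 °C, humidified, 5% CO2. Cells were fixed with glutaraldehyde, stained 15 min with 0.05% methylene blue and eluted with 0.33 N HCl, with OD read at 660 nm. CC50 was taken at 50% of untreated control, with 4 parallels per concentration.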

Albumin = Albumin (Homo sapiens, UniProt P02768); assay: Binding affinity to HSA after 30 mins assessed as quenching of intrinsic HSA fluorescence emission by spectrofluorimetric assay; assay type: ADME
Albumin, sequence (P02768 whole entry): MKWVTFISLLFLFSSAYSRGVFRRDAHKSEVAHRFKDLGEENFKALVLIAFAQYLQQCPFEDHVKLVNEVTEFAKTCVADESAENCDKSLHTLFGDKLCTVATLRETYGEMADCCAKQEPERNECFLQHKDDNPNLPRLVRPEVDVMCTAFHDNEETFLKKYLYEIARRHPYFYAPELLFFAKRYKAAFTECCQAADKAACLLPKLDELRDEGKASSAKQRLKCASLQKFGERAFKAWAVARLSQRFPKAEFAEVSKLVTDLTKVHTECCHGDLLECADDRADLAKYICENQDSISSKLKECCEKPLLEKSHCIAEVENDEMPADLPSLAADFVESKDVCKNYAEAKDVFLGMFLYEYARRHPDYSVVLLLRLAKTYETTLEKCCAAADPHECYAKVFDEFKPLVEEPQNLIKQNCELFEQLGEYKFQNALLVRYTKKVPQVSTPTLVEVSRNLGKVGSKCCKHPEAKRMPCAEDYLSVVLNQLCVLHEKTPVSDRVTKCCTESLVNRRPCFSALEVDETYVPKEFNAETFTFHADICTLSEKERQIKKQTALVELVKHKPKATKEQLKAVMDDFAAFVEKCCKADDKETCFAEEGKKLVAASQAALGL
How it was run: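 Intrinsic tryptophan fluorescence of HSA at 2 µM final in PBS pH 7.4. Compound stocks were made in DMSO and titrated at increasing concentrations, with 30 min incubation at ambient temperature. Kd came from a quadratic binding equation fitted by nonlinear least squares (Marquardt).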

| logP [1] | GI50 (K562) [µg/mL] | Kd (Albumin) [µM] | Structure (SMILES) | GI50 at 72 h [2] [µg/mL] | CC50 (HeLa) [µg/mL] |
| --- | --- | --- | --- | --- | --- |
| 3.6 | 5.8 (≈ 17.6 µM) | 7.96 | CN(C)C1=NN(c2ccccc2)CN(c2ccccc2Cl)C1=O | 34.5 (≈ 105 µM) | 39.5 (≈ 120 µM) |
| 0.71 | 1 (≈ 1.84 µM) |  | COc1cccc2c1C(=O)c1c(O)c3c(c(O)c1C2=O)C[C@@](O)(C(=O)CO)C[C@@H]3O[C@H]1C[C@H](N)[C@H](O)[C@H](C)O1 [DOXORUBICIN] | 0.1 (≈ 0.184 µM) | 2 (≈ 3.68 µM) |
| 4.2 | 11 (≈ 30.3 µM) | 10.2 | CN(C)C1=NN(c2ccc(Cl)cc2)CN(c2ccccc2Cl)C1=O | 16.1 (≈ 44.3 µM) | 39.4 (≈ 108 µM) |
| 5 | > 50 |  | O=C1C(N2CCCCC2)=NN(c2ccc(Cl)cc2)CN1c1ccccc1Cl | > 50 | > 50 |
| 4.6 | 42 (≈ 114 µM) |  | O=C1C(N2CCCCC2)=NN(c2ccccc2)CN1c1ccccc1Cl | 24.7 (≈ 67 µM) | 26 (≈ 70.5 µM) |
| 3.5 | > 50 |  | O=C1C(N2CCOCC2)=NN(c2ccccc2)CN1c1ccccc1Cl | > 50 | > 50 |
| 4.6 | 8.6 (≈ 22.1 µM) | 2.77 | O=C1C(N2CCCC2)=NN(c2ccc(Cl)cc2)CN1c1ccccc1Cl | 18.9 (≈ 48.6 µM) | > 50 |
| 4 | > 50 |  | O=C1C(N2CCOCC2)=NN(c2ccc(Cl)cc2)CN1c1ccccc1Cl | 45.6 (≈ 113 µM) | > 50 |
| 4 | 5.2 (≈ 14.7 µM) | 2.46 | O=C1C(N2CCCC2)=NN(c2ccccc2)CN1c1ccccc1Cl | 40.9 (≈ 115 µM) | 44.3 (≈ 125 µM) |
|  | 0.1 (≈ 0.203 µM) |  | Cc1ccc(NC(=O)c2ccc(CN3CCN(C)CC3)cc2)cc1Nc1nccc(-c2cccnc2)n1 [IMATINIB] | 10.9 (≈ 22.1 µM) |  |

— ChEMBL document CHEMBL1157585, “Synthesis and characterization of novel 1,2,4-triazine derivatives with antiproliferative activity” (Bioorg Med Chem, 2010)
